What was measured:
[1] = tested on: Mus musculus; test: Antiinflammatory activity against FVB mouse assessed as inhibition of zymosan-induced neutrophil infiltration at 15 ug/kg, iv relative to control; assay type: functional
Outline: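 Male FVB mice, 6–8 weeks old, given 15 μg kg⁻¹ by intravenous bolus into the tail vein in 100 μL sterile saline, then an intraperitoneal injection of zymosan A (1 mg/1 mL). Peritoneal lavage was collected at 2 h, and total leukocytes, PMNs and monocytes were counted. PMN inhibition is relative to zymosan A plus saline vehicle. Values are means ± SEM, n = 5–10.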

[2] = Stability assessed as rate of NADH formation in presence of eicosanoid oxido-reductase; assay type: ADME
Outline: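 Compound at ~15 μM incubated with 50 ng recombinant eicosanoid oxido-reductase in 0.1 M Tris–HCl pH 9.0 with 1 mM NAD⁺, 37 °C, 25 min, while NADH formation was monitored. Initial velocity was taken by linear regression over the linear phase of conversion. Values are means ± SEM, n = 3.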

Row | Structure (SMILES) | inhibition in vivo at 0.015 mg/kg [1] | Stability [2]
1 | CCCCC[C@@H](O)/C=C/C=C/c1ccccc1/C=C/[C@@H](O)[C@@H](O)CCCC(=O)OC | 17.3% | 0.14 µM/min
2 | CCCCC[C@@H](O)/C=C/c1cccc(/C=C/[C@@H](O)[C@@H](O)CCCC(=O)OC)c1 | 32% | 0.45 µM/min
3 | CCCCC[C@@H](O)/C=C/c1ccccc1/C=C/[C@@H](O)[C@@H](O)CCCC(=O)OC | 32.2% | 0.19 µM/min
4 | CCCCC[C@@H](O)/C=C/C=C\C=C\C=C\[C@@H](O)[C@@H](O)CCCC(=O)O | – | 0.21 µM/min
5 | COC(=O)CCC[C@H](O)[C@H](O)/C=C/C=C/C=C\C=C\[C@H](O)COc1ccc(F)cc1 | 40.5% | –
6 | CCCCCC/C=C/c1ccccc1/C=C/[C@@H](O)[C@@H](O)CCCC(=O)OC | 23.9% | 0.04 µM/min
7 | CCCCCC(O)c1ccccc1/C=C/[C@@H](O)[C@@H](O)CCCC(=O)OC (mixture of isomers) | 22.3% | 0.09 µM/min
8 | CCCCC[C@H](O)/C=C/C=C\C=C\C=C\[C@@H](O)[C@@H](O)CCCC(=O)O [LIPOXIN A4] | – | 2.42 µM/min

Source: ChEMBL document CHEMBL1142294, “Design and synthesis of benzo-lipoxin A4 analogs with enhanced stability and potent anti-inflammatory properties” (Bioorg Med Chem Lett, 2008)
